# Screening results as filed in PubChem.
# KCNQ1 act: human KCNQ1 channel potentiation or activation. CHO-K1 KCNQ1, thallium flux FluxOR fluorescence; active compounds read high. B-score at 10 µM. 310,000 tested, 0.35% active. AID 2648;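 active = fluorescence ratio B-score, a plate-corrected score, at least three library SD, with initial intensity B-score within 5 SD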
#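 Assay system: CHO-K1 cells stably expressing KCNQ1. Medium: assay buffer for compound exposure, DMSO matched across wells. Timing: 37 °C overnight plating, 90-min dark dye load, 20-min compound pretreatment. Signal: kinetic FluxOR fluorescence, 10 s baseline plus 110 s post-stimulus.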
# KCNK9 inh: human KCNK9 channel inhibition | Q9NPC2 | HEK293 KCNK9, FluxOR thallium flux fluorescence; active compounds read low | B-score at 10 µM | 310,000 tested, 1.2% active;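 active = ratio B-score over 3 SD below the library mean, with starting fluorescence within 5 SD of its mean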;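 note: negative B-score means less thallium flux so channel inhibition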
# Target sequence (Q9NPC2 whole entry, looked up): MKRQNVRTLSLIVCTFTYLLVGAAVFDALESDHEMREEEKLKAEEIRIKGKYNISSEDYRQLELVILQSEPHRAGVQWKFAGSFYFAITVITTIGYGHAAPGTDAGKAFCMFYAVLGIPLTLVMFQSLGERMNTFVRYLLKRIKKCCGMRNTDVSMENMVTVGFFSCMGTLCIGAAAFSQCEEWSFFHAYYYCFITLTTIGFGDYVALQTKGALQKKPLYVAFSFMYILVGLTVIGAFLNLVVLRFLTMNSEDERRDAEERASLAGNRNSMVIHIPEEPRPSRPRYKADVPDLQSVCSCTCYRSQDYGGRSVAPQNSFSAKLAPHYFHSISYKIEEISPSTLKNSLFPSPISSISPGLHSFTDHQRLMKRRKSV
# hERG rescue: shields human hERG channel from block by proarrhythmic agents | Q12809 | CHO-hERG, FluxOR thallium flux, dofetilide IC70 present | activation (rescue from dofetilide block), less the hit threshold, % at 10 µM | 310,000 tested, 0.51% active;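 active = activation above the mean of controls blocked by dofetilide plus 5 SD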;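 note: thallium influx through hERG after potassium depolarization seen as dye fluorescence rise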
# KCNQ1 inh: inhibitors of human KCNQ1 potassium channel; 310,000 tested, 1.3% active; CHO-K1 KCNQ1, FluxOR thallium flux fluorescence; active compounds read high; P51787; B-score at 10 µM;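 active = compounds whose thallium flux B-score, printed positive for inhibition, exceeds three library SD while starting fluorescence stays within three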;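 note: channel opened by potassium depolarization with thallium stimulus after 20 min compound exposure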
# Kir21 block: inhibitors of mouse Kir2.1 inward-rectifier potassium channel; B-score at 10 µM; AID 1672; 310,000 tested, 0.85% active; HEK293-Kir2.1, FluxOR thallium flux fluorescence; active compounds read low; P35561;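 active = fluorescence ratio B-score at or below minus 3 SD of library scores, with starting-brightness B-score within 2 SD, cut at about -4.2 in these data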;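 note: channel flux triggered by added potassium and thallium sulfate stimulus; B-score of peak minus minimum fluorescence over baseline after thallium stimulus; more negative B-score means stronger Kir2.1 block with less thallium influx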
# KCNK3 inh: human KCNK3 channel inhibition, primary screen; O14649; CHO-KCNK3 thallium flux, FluxOR fluorescence; active compounds read low; B-score at 10 µM; 340,000 tested, 0.84% active;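 active = B-score under library mean minus 4 SD, starting fluorescence ratio at most library mean plus 5 SD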;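 note: more negative B-score means stronger inhibition of thallium flux through KCNK3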
# KCNK9 block conf: human KCNK9 inhibitor confirmation; shares compounds with KCNK9 inh; HEK293 KCNK9 cells, FluxOR thallium flux fluorescence; inhibition, % at 10 µM; 4,900 tested, 43% active;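 active = thallium signal inhibited by more than 5 SD of the compound-free buffer control wells, on both duplicate plates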;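 note: 0% = assay buffer control wells without compound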
# Kir2-1 spec: mouse Kir2.1 off-target activity of KCNK9 modulators | shares compounds with KCNK9 inh | Kir2.1 cells, FluxOR thallium flux fluorescence | inhibition, % at 10 µM | 4,900 tested, 4% active | AID 492993;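 active = thallium signal drop more than 5 SD beyond the mean of the no-compound control wells, seen in both duplicate plates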;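 note: signal is fluorescence rise after thallium addition divided by baseline fluorescence; plate controls were assay buffer only for no effect and full block by chlorpromazine control for full effect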
# HEK293 Tl ctr: second counter-screen for KCNK9 modulators: effect in non-induced cells; shares compounds with KCNK9 inh; non-induced KCNK9-HEK293, FluxOR thallium flux; inhibition, % at 10 µM; 4,900 tested, 40% active; AID 492997;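 active = thallium signal drop beyond 5 SD of the untreated control mean, on both duplicate plates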;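 note: plate controls were buffer only IC0 wells for no effect and SID17386958 at its maximal inhibitory level for full effect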
# KCNK3 inh conf: confirmation of human KCNK3 two-pore domain potassium channel inhibitors; shares compounds with KCNK3 inh; ratio percent of control, % at 10 µM; 2,400 tested, 99% active; CHO-KCNK3 thallium flux, FluxOR fluorescence; 0% buffer, 100% carvedilol maximal block; AID 651638;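 active = ratio percent of control, averaged over triplicates, above buffer control mean plus 5 SD, cut at about 64% in these data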;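 note: ratio is the fluorescence rise from min to max over baseline after thallium stimulus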
# KCNK3 noninduced: activity in cells without induced KCNK3 expression. 2,400 tested, 40% active. AID 651747. thallium flux ratio (lower = more inhibition) at 10 µM. shares compounds with KCNK3 inh. non-induced KCNK3 parental cells, FluxOR thallium flux; active compounds read low;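 active = thallium flux ratio, averaged over three wells, more than 5 SD below the buffer control mean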;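 note: host cells are CHO cells without KCNK3 induction; ratio is peak minus trough fluorescence over baseline then normalized to buffer controls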
# Active calls of the source: *; i = inactive; / = no result given. Compounds with a hit are over-represented: about 3.8% of the library has one in this group of screens.
SMILES,KCNQ1 act,KCNK9 inh,hERG rescue,KCNQ1 inh,Kir21 block,KCNK3 inh,KCNK3 inh conf,KCNK3 noninduced,others
CCOc1ccccc1NC(=O)c1ccc2ccccc2c1,i,-10.6*,-8.2,i,0.52,-9.74*,113.0*,i,KCNK9 block conf=63.5%*;Kir2-1 spec=i;HEK293 Tl ctr=32.5%*
COc1cccc(N2CCN(C(=O)CCSCc3ccccc3F)CC2)c1,i,i,-21.3,i,1.1,i,/,/,KCNK9 block conf=i;Kir2-1 spec=i;HEK293 Tl ctr=i
COc1ccccc1CCNC(=O)CCn1nc(C)c2c(C)n(-c3ccccc3)nc2c1=O,i,i,-13.7,i,-0.06,i,/,/,
O=C(Nc1nc2ccccc2[nH]1)c1ccccc1[N+](=O)[O-],i,i,-6.1,i,-0.43,i,/,/,
Cc1ccccc1OCC(=O)Nc1ccccc1N1CCC(C)CC1,i,-11.9*,-8.3,i,0.17,-10.2*,111.0*,i,KCNK9 block conf=43.5%*;Kir2-1 spec=31.0%*;HEK293 Tl ctr=38.0%*
O=C(Nc1c(C(=O)O)[nH]c2ccc(F)cc12)c1cccc(C(F)(F)F)c1,i,i,-6.8,i,0.78,i,/,/,
NC(=S)N/N=C\c1c(OCc2ccccc2Cl)ccc2ccccc12,i,-10.1*,-14.4,i,-0.27,-9.5*,101.0*,i,KCNK9 block conf=46.0%*;Kir2-1 spec=i;HEK293 Tl ctr=i
Cc1ccc(O)c(C(=O)c2cnc3c(c2)COc2ccc(C)cc2-3)c1,i,-13.4*,-1.4,i,0.86,i,113.0*,i,KCNK9 block conf=72.5%*;Kir2-1 spec=i;HEK293 Tl ctr=39.5%*
Fc1ccc(C2CC(c3cccs3)=NN2c2ccccc2)cc1 (stereo not given),i,-9.83*,-15.8,i,0.35,-8.89*,104.0*,0.147*,KCNK9 block conf=58.5%*;Kir2-1 spec=i;HEK293 Tl ctr=38.5%*
CCCCCc1ccc(-c2ccc(/C=C/C(N)=O)cc2)nc1,i,i,-6.8,i,1.32,i,/,/,
Cc1ccc(C)c(OCCn2c(=O)c3c(ncn3C3CCCC3)n(Cc3ccccc3)c2=O)c1,i,i,-13.0,i,-0.7,i,/,/,KCNK9 block conf=i;Kir2-1 spec=i;HEK293 Tl ctr=i
Cc1cccc2cc(CN(Cc3cccs3)Cc3nnnn3Cc3ccccc3)c(=O)[nH]c12,i,-13*,-3.4,i,0,-11.2*,88.3*,i,KCNK9 block conf=29.0%*;Kir2-1 spec=i;HEK293 Tl ctr=28.5%*
O=C(Nc1ccccc1)c1sc2cc(C(F)(F)F)cnc2c1-c1cccs1,i,-8.99*,-8.3,i,0.56,-9*,112.3*,i,KCNK9 block conf=40.5%*;Kir2-1 spec=i;HEK293 Tl ctr=34.0%*
O=S(=O)(c1cccc(C(F)(F)F)c1)c1ccc(O)cn1,i,i,-11.0,i,-0.64,i,/,/,
COc1ccccc1NC(=O)c1ccc2[nH]c(C)c(C)c2c1,i,i,-1.8,i,-0.66,i,/,/,
COc1ccc(C(=O)NC(=S)Nc2ccc(CN3CCOCC3)cc2)cc1Cl,i,i,-13.6,i,0.94,i,/,/,KCNK9 block conf=i;Kir2-1 spec=i;HEK293 Tl ctr=i
CN(C)c1ccc(C(CNC(=O)c2ccccc2)c2c[nH]c3ccccc23)cc1 (stereo not given),i,-13.3*,-13.9,i,0.03,-9.22*,101.0*,0.139*,KCNK9 block conf=54.0%*;Kir2-1 spec=i;HEK293 Tl ctr=27.0%*
CCCSc1nsc(NC(=O)C(c2ccccc2)c2ccccc2)n1,i,-8.76*,-6.4,6*,-0.01,-8.99*,131.7*,0.124*,KCNK9 block conf=55.0%*;Kir2-1 spec=i;HEK293 Tl ctr=41.5%*
Cc1onc(-c2ccc(Cl)cc2)c1-c1ccnc(SCC(=O)Nc2cc(Cl)cc(Cl)c2)n1,i,-15.6*,-5.9,9*,-0.48,-13.3*,100.7*,0.152*,KCNK9 block conf=i;Kir2-1 spec=i;HEK293 Tl ctr=44.5%*
